Results on 6 compounds are retold here after ChEMBL document CHEMBL1152424, “Syntheses and biological evaluations of carbosilane dendrimers uniformly functionalized with sialyl alpha(2-->3) lactose moieties as inhibitors for human influenza viruses” (Bioorg Med Chem, 2009).

Test [1] relates to Influenza A virus. Briefly: Antiviral activity against human influenza virus A/PR/8/38(H1N1) infected in guinea pig erythrocyte assessed as inhibition of hemolysis. Type of test: functional, organism-based. The note with it: A/Puerto Rico/8/1934(H1N1). An outline of the steps:
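Virus (2^8 HAU) preincubated 1 h at 4 °C with inhibitor in PBS. Then 2.5% (v/v) guinea pig erythrocytes added, 30 min at 4 °C. Cells pelleted, resuspended in 20 mM acetate-buffered saline pH 5.0, 30 min at 37 °C. Hemoglobin released read at A550 against 0.1% Triton X-100 as 100% hemolysis. IC50 expressed per sialyl lactose unit.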

In test [2] the test system is Influenza A virus. Briefly: Antiviral activity against human influenza virus A/PR/8/38(H1N1) infected in chicken erythrocyte assessed as inhibition of hemagglutination after 1 hr. It is filed as functional, organism-based. The note with it: A/Puerto Rico/8/1934(H1N1). The method, boiled down: (§1)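 Twofold serial dilutions of inhibitor in PBS pH 6.5 with 0.01% gelatin, mixed with virus (2^2 HA units) for 1 h at 4 °C. Then 0.5% (v/v) chicken erythrocytes added, 1 h at 4 °C. Titer is the maximum dilution giving complete inhibition of hemagglutination. Concentrations are expressed per sialyl lactose unit. Virus was egg-grown and purified.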

Test [3] concerns Influenza A virus. Briefly: Antiviral activity against human influenza virus A/PR/8/38(H1N1) infected in MDCK cells assessed as neutralization of viral infection after 20 hrs by colorimetric assay. It is filed as functional, organism-based. The note with it: A/Puerto Rico/8/1934(H1N1).
In a further test the test system is H3N2 subtype. As to the kind of experiment: Antiviral activity against human influenza virus A/Aichi/2/1968(H3N2) infected in chicken erythrocyte assessed as inhibition of hemagglutination after 1 hr. Type of test: functional, organism-based. An outline of the steps: as §1
Test [4] deals with Influenza A virus. As to the kind of experiment: Antiviral activity against human influenza virus A/Memphis/1/71(H3N2) infected in chicken erythrocyte assessed as inhibition of hemagglutination after 1 hr. It is filed as functional, organism-based, Influenza A virus (A/Memphis/1/1971(H3N2)). An outline of the steps:
as §1

Regarding `N[C@H]1[C@H]([C@H](O)[C@H](O)CO)O[C@@](O[C@H]2[C@@H](O)[C@@H](CO)O[C@@H](O[C@H]3[C@H](O)[C@@H](O)[C@H](OCCCCCSCCCCCC(=O)NCCC[Si](CCCNC(=O)CCCCCSCCCCCO[C@@H]4O[C@H](CO)[C@@H](O[C@@H]5O[C@H](CO)[C@H](O)[C@H](O[C@]6(C(=O)O)C[C@H](O)[C@@H](N)[C@H]([C@H](O)[C@H](O)CO)O6)[C@H]5O)[C@H](O)[C@H]4O)(CCCNC(=O)CCCCCSCCCCCO[C@@H]4O[C@H](CO)[C@@H](O[C@@H]5O[C@H](CO)[C@H](O)[C@H](O[C@]6(C(=O)O)C[C@H](O)[C@@H](N)[C@H]([C@H](O)[C@H](O)CO)O6)[C@H]5O)[C@H](O)[C@H]4O)c4ccccc4)O[C@@H]3CO)[C@@H]2O)(C(=O)O)C[C@@H]1O`, the IC50 in the test on Influenza A virus [1] was found to be 62.5 µM; in the test with Influenza A virus [2], 16 µM; in the test on Influenza A virus [3], 25 µM; with H3N2 subtype, 8 µM; in the test with Influenza A virus [4], 250 µM.
Take `C[Si](C)(CCC[Si](CCCSCCCCCO[C@@H]1O[C@H](CO)[C@@H](O[C@@H]2O[C@H](CO)[C@H](O)[C@H](O[C@]3(C(=O)O)C[C@H](O)[C@@H](N)[C@H]([C@H](O)[C@H](O)CO)O3)[C@H]2O)[C@H](O)[C@H]1O)(CCCSCCCCCO[C@@H]1O[C@H](CO)[C@@H](O[C@@H]2O[C@H](CO)[C@H](O)[C@H](O[C@]3(C(=O)O)C[C@H](O)[C@@H](N)[C@H]([C@H](O)[C@H](O)CO)O3)[C@H]2O)[C@H](O)[C@H]1O)CCCSCCCCCO[C@@H]1O[C@H](CO)[C@@H](O[C@@H]2O[C@H](CO)[C@H](O)[C@H](O[C@]3(C(=O)O)C[C@H](O)[C@@H](N)[C@H]([C@H](O)[C@H](O)CO)O3)[C@H]2O)[C@H](O)[C@H]1O)CCC[Si](CCCSCCCCCO[C@@H]1O[C@H](CO)[C@@H](O[C@@H]2O[C@H](CO)[C@H](O)[C@H](O[C@]3(C(=O)O)C[C@H](O)[C@@H](N)[C@H]([C@H](O)[C@H](O)CO)O3)[C@H]2O)[C@H](O)[C@H]1O)(CCCSCCCCCO[C@@H]1O[C@H](CO)[C@@H](O[C@@H]2O[C@H](CO)[C@H](O)[C@H](O[C@]3(C(=O)O)C[C@H](O)[C@@H](N)[C@H]([C@H](O)[C@H](O)CO)O3)[C@H]2O)[C@H](O)[C@H]1O)CCCSCCCCCO[C@@H]1O[C@H](CO)[C@@H](O[C@@H]2O[C@H](CO)[C@H](O)[C@H](O[C@]3(C(=O)O)C[C@H](O)[C@@H](N)[C@H]([C@H](O)[C@H](O)CO)O3)[C@H]2O)[C@H](O)[C@H]1O`: the IC50 in the test with Influenza A virus [1] came to 32 µM; in the test on Influenza A virus [2], 32 µM; in the test with Influenza A virus [3], 7.8 µM; with H3N2 subtype, 32 µM; in the test with Influenza A virus [4], 250 µM.
For the compound `N[C@H]1[C@H]([C@H](O)[C@H](O)CO)O[C@@](O[C@H]2[C@@H](O)[C@@H](CO)O[C@@H](O[C@H]3[C@H](O)[C@@H](O)[C@H](OCCCCCSCCC[Si](CCCSCCCCCO[C@@H]4O[C@H](CO)[C@@H](O[C@@H]5O[C@H](CO)[C@H](O)[C@H](O[C@]6(C(=O)O)C[C@H](O)[C@@H](N)[C@H]([C@H](O)[C@H](O)CO)O6)[C@H]5O)[C@H](O)[C@H]4O)(CCCSCCCCCO[C@@H]4O[C@H](CO)[C@@H](O[C@@H]5O[C@H](CO)[C@H](O)[C@H](O[C@]6(C(=O)O)C[C@H](O)[C@@H](N)[C@H]([C@H](O)[C@H](O)CO)O6)[C@H]5O)[C@H](O)[C@H]4O)c4ccccc4)O[C@@H]3CO)[C@@H]2O)(C(=O)O)C[C@@H]1O`, the IC50 with Influenza A virus [1] turned out to be 250 µM; with Influenza A virus [2], 64 µM; in the test on Influenza A virus [3] it was 64 µM; in the test with H3N2 subtype, 125 µM; in the test with Influenza A virus [4], 250 µM.
Take `C[Si](C)(CCC[Si](CCCNC(=O)CCCCCSCCCCCO[C@@H]1O[C@H](CO)[C@@H](O[C@@H]2O[C@H](CO)[C@H](O)[C@H](O[C@]3(C(=O)O)C[C@H](O)[C@@H](N)[C@H]([C@H](O)[C@H](O)CO)O3)[C@H]2O)[C@H](O)[C@H]1O)(CCCNC(=O)CCCCCSCCCCCO[C@@H]1O[C@H](CO)[C@@H](O[C@@H]2O[C@H](CO)[C@H](O)[C@H](O[C@]3(C(=O)O)C[C@H](O)[C@@H](N)[C@H]([C@H](O)[C@H](O)CO)O3)[C@H]2O)[C@H](O)[C@H]1O)CCCNC(=O)CCCCCSCCCCCO[C@@H]1O[C@H](CO)[C@@H](O[C@@H]2O[C@H](CO)[C@H](O)[C@H](O[C@]3(C(=O)O)C[C@H](O)[C@@H](N)[C@H]([C@H](O)[C@H](O)CO)O3)[C@H]2O)[C@H](O)[C@H]1O)CCC[Si](CCCNC(=O)CCCCCSCCCCCO[C@@H]1O[C@H](CO)[C@@H](O[C@@H]2O[C@H](CO)[C@H](O)[C@H](O[C@]3(C(=O)O)C[C@H](O)[C@@H](N)[C@H]([C@H](O)[C@H](O)CO)O3)[C@H]2O)[C@H](O)[C@H]1O)(CCCNC(=O)CCCCCSCCCCCO[C@@H]1O[C@H](CO)[C@@H](O[C@@H]2O[C@H](CO)[C@H](O)[C@H](O[C@]3(C(=O)O)C[C@H](O)[C@@H](N)[C@H]([C@H](O)[C@H](O)CO)O3)[C@H]2O)[C@H](O)[C@H]1O)CCCNC(=O)CCCCCSCCCCCO[C@@H]1O[C@H](CO)[C@@H](O[C@@H]2O[C@H](CO)[C@H](O)[C@H](O[C@]3(C(=O)O)C[C@H](O)[C@@H](N)[C@H]([C@H](O)[C@H](O)CO)O3)[C@H]2O)[C@H](O)[C@H]1O`: the IC50 with Influenza A virus [1] is 32 µM; with Influenza A virus [2] it was 8 µM; in the test with Influenza A virus [3], 5.6 µM; with H3N2 subtype, 4 µM; with Influenza A virus [4] it was 250 µM.
On the same counts, the results for `N[C@H]1[C@H]([C@H](O)[C@H](O)CO)O[C@@](O[C@H]2[C@@H](O)[C@@H](CO)O[C@@H](O[C@H]3[C@H](O)[C@@H](O)[C@H](OCCCCCSCCCCCC(=O)NCCC[Si](CCCNC(=O)CCCCCSCCCCCO[C@@H]4O[C@H](CO)[C@@H](O[C@@H]5O[C@H](CO)[C@H](O)[C@H](O[C@]6(C(=O)O)C[C@H](O)[C@@H](N)[C@H]([C@H](O)[C@H](O)CO)O6)[C@H]5O)[C@H](O)[C@H]4O)(CCCNC(=O)CCCCCSCCCCCO[C@@H]4O[C@H](CO)[C@@H](O[C@@H]5O[C@H](CO)[C@H](O)[C@H](O[C@]6(C(=O)O)C[C@H](O)[C@@H](N)[C@H]([C@H](O)[C@H](O)CO)O6)[C@H]5O)[C@H](O)[C@H]4O)CCCNC(=O)CCCCCSCCCCCO[C@@H]4O[C@H](CO)[C@@H](O[C@@H]5O[C@H](CO)[C@H](O)[C@H](O[C@]6(C(=O)O)C[C@H](O)[C@@H](N)[C@H]([C@H](O)[C@H](O)CO)O6)[C@H]5O)[C@H](O)[C@H]4O)O[C@@H]3CO)[C@@H]2O)(C(=O)O)C[C@@H]1O` are 62.5 µM, 16 µM, 16 µM, 4 µM and 250 µM.
In the case of `N[C@H]1[C@H]([C@H](O)[C@H](O)CO)O[C@@](O[C@H]2[C@@H](O)[C@@H](CO)O[C@@H](O[C@H]3[C@H](O)[C@@H](O)[C@H](OCCCCCSCCC[Si](CCCSCCCCCO[C@@H]4O[C@H](CO)[C@@H](O[C@@H]5O[C@H](CO)[C@H](O)[C@H](O[C@]6(C(=O)O)C[C@H](O)[C@@H](N)[C@H]([C@H](O)[C@H](O)CO)O6)[C@H]5O)[C@H](O)[C@H]4O)(CCCSCCCCCO[C@@H]4O[C@H](CO)[C@@H](O[C@@H]5O[C@H](CO)[C@H](O)[C@H](O[C@]6(C(=O)O)C[C@H](O)[C@@H](N)[C@H]([C@H](O)[C@H](O)CO)O6)[C@H]5O)[C@H](O)[C@H]4O)CCCSCCCCCO[C@@H]4O[C@H](CO)[C@@H](O[C@@H]5O[C@H](CO)[C@H](O)[C@H](O[C@]6(C(=O)O)C[C@H](O)[C@@H](N)[C@H]([C@H](O)[C@H](O)CO)O6)[C@H]5O)[C@H](O)[C@H]4O)O[C@@H]3CO)[C@@H]2O)(C(=O)O)C[C@@H]1O`, the IC50 was 125 µM in the test on Influenza A virus [1]; 64 µM with Influenza A virus [2]; 32 µM in the test with Influenza A virus [3]; 32 µM in the test on H3N2 subtype; 250 µM in the test on Influenza A virus [4].

One may read the IC50 as the midpoint of a concentration-inhibition curve.
